# In the library only some 3.2% were active in any assay of this set; here they are far more common.
# MEKK2mut PB1 HTS: signal of MEK5 binding to mutant human MEKK2 PB1 domain | bead flow cytometry, Alexa488-MEK5 binding to MEKK2 mutant | percent response, % at 10 µM | actives 0.35% (n = 290,000) | AID 1530; in the data active means percent response above about 24%, passing the limit was not always enough
# UBC13 inh: human UBC13 polyubiquitination inhibition; P61088; UBC13 polyubiquitin chain formation, TR-FRET; inhibition, % at 20 µM; actives 0.47% (n = 330,000); AID 485273; in the data active means inhibition above about 45%, passing the limit was not always enough
# MEKK3 PB1 HTS: MEKK3-MEK5 PB1 interaction, increase or decrease. Q99759. bead-based flow cytometry, Alexa488-MEK5 binding to MEKK3; actives lie on both sides; 0 = blocked by unlabeled MEK5, 100 = vehicle. binding response (% of control), % at 10 µM. actives 1.4% (n = 290,000). AID 1529;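 active means binding response more than 3 SD above or below the average of its plate-row segment, actives on both sides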;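 further: Alexa488 bead fluorescence after subtracting the streptavidin-only scavenger bead signal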
# MEKK2wt PB1 HTS: raises or lowers MEK5 binding to wildtype human MEKK2 PB1 domain | Q9Y2U5 | bead flow cytometry, Alexa488-MEK5 binding to MEKK2 WT; actives lie on both sides | binding response (% of control), % at 10 µM | actives 1.1% (n = 290,000); in the data active means binding response below about 67% or above about 130%
# Pemphigus Ab inh: blocks pemphigus antibody binding to human desmoglein-3; actives 0.48% (n = 310,000); P32926; binding (percent of control), % at 10 µM; DSG3-coupled beads, scFv-anti-DSG3-GFP binding, flow cytometry; hits give low values;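 active means binding more than 3 SD below its plate's average and above zero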;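 further: hits lower antibody fragment binding to DSG3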
# Apaf-1 inh: inhibitors of human Apaf-1 apoptosome. O14727. reconstituted apoptosome caspase-3 activity, DEVD-Rh110 fluorescence. inhibition, % at 20 µM. actives 0.71% (n = 330,000); active means inhibition of at least 40% at 20 µM;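 further: plate controls were DMSO wells for no effect and DEVD-CHO caspase inhibitor wells for full effect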
#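 System – cell-free apoptosome with Apaf-1, procaspase-3 and caspase-9 · Buffer or medium – pH 7.5 Hepes buffer with CHAPS, BSA, DTT · Also added – cytochrome c with DEVD-Rh110 · Times – 30 min compound preincubation, 50 min activation, room temperature · Technique – Rh110 fluorescence intensity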
# MEKK2wt confirm: raises or lowers MEK5 binding to wildtype human MEKK2, retest; bead flow cytometry, Alexa488-MEK5 binding to MEKK2 WT; actives lie on both sides; binding response (% of control), % at 10 µM; AID 1892; actives 2.4% (n = 5,900); shares compounds with MEKK3 PB1 HTS; in the data active means binding response below about 16% or above about 210%; inactive means in between
# MEKK2mut-MEK5: signal of MEK5 binding to mutant human MEKK2, retest; shares compounds with MEKK3 PB1 HTS; bead flow cytometry, Alexa488-MEK5 binding to MEKK2 mutant; percent response, % at 10 µM; actives 2% (n = 5,900); AID 1893; in the data active means percent response mostly above about 71%, no sharp cut-off; inactive means mostly below about 38%;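 further: higher means compound restores mutant binding toward wildtype level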
# MEKK3 confirm: confirmation of inhibitors of MEK5 binding to human MEKK3 | binding response (% of control), % at 10 µM | AID 1894 | shares compounds with MEKK3 PB1 HTS | bead flow cytometry, Alexa488-MEK5 binding to MEKK3; hits give low values | actives 1.8% (n = 5,900);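 active means binding response below 72% of control, or above a set upper limit, though filed actives all read lower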;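 further: 100% = DMSO only wells and 0% = binding blocked by excess unlabeled MEK5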
# The depositor's hits bear a star; ? = inconclusive; · = not tested or not shown; ! = a repeat was not active; [ ] = dose if it differs, or a comment.
SMILES,MEKK2mut PB1 HTS,UBC13 inh,MEKK3 PB1 HTS,MEKK2wt PB1 HTS,Pemphigus Ab inh,Apaf-1 inh,MEKK2wt confirm,MEKK2mut-MEK5,MEKK3 confirm
Cc1cc(CN2CCCC(C(=O)Nc3ccc(-c4nc5ccccc5[nH]4)cc3)C2)n[nH]1 (stereo not drawn),21.0,0.5,109.0,127.0,·,10.4,·,·,·
CCOc1ccccc1NC(=O)NCc1ccccn1,-5.0,4.9,98.0,93.0,93.3,3.2,·,·,·
Cc1cccc(NC(=O)/C(C#N)=C/c2ccc(Sc3ccccc3)o2)c1C,-1.0,1.4,128.0*,99.0,88.5,11.6,99.0,0.0,104.0
CC(C)NC(=O)c1ccc2c(c1)N(CC(=O)N1CCCCC1)C(=O)C(C)(C)O2,0.0,5.7,102.0,101.0,118.9,-4.8,·,·,·
CCOc1cccc(C(=O)NC(=S)Nc2cccc(C)c2)c1,0.0,8.7,130.0*,105.0,102.4,14.0,100.0,0.0,100.0
CC1=CC2=NC(=O)CC(C)(C(=O)N(CC(=O)NC(C)(C)C)C3CCCC3)N2C=C1 (stereo not drawn),3.0,15.3,103.0,102.0,100.8,-16.1,·,·,·
COc1ccccc1/C=N/NC(=O)C(=O)Nc1ccccc1OC(F)(F)C(F)F,1.0,-5.3,134.0*,104.0,90.0,16.2,97.0,-8.0,98.0
O=C(CCC(=O)CCN1CCCCC1)CCN1CCCCC1,32.0,15.8,102.0,175.0*,107.8,14.4,136.0,14.0,97.0
CCC1=C(OC(=O)N(CC)CC)N2C(=O)OC(=NCCc3c[nH]c4ccccc34)[C@]2(Cc2ccccc2)[C@H]2C1=CC[C@H]1C(=O)N(CC(=O)OC)C(=O)[C@H]12,0.0,2.2,2.0*[inhibitor],2.0*[inhibitor],102.4,19.5,98.0,-4.0,99.0
COc1ccccc1NC(=O)Cn1nnc(-c2ccccc2NC(=O)c2cc3ccccc3oc2=O)n1,-7.0,-1.4,76.0*[inhibitor],81.0,9.0*,3.4,98.0,-1.0,99.0
COc1cccc2[nH]c3c(N4CCc5ccccc5C4)ncnc3c12,26.0,15.4,103.0,147.0*,·,-6.3,152.0,26.0,108.0
O=S(=O)(/C=C/c1ccccc1)N1CCN(c2ccc(F)cc2)CC1,-10.0,1.5,74.0*[inhibitor],82.0,95.4,21.6,105.0,5.0,105.0
N/C(=N\OC(=O)Cc1ccccc1)c1ccc([N+](=O)[O-])cc1,1.0,-7.9,100.0,98.0,·,20.8,·,·,·
CCOC(=O)Cn1cc(C(=O)C2CC2)c2ccccc21,-16.0,6.3,2.0*[inhibitor],2.0*[inhibitor],106.5,6.2,106.0,2.0,101.0
Cc1cc(-c2csc(N)n2)c(C)n1-c1ccc(Cl)c(Cl)c1,1.0,-1.8,153.0*,109.0,93.1,6.7,101.0,-4.0,101.0
COc1ccc(NC(=O)CN(c2ccc(F)cc2)S(=O)(=O)c2ccccc2)c(OC)c1,6.0,7.5,105.0,102.0,130.6,18.3,·,·,·
C1CCC(C23CC4CC(CC(C4)C2)C3)NC1 (stereo not drawn),7.0,5.4,123.0*,100.0,103.2,0.0,101.0,-1.0,102.0
CC(C)(C)c1ccc(NC(=O)c2c(F)cccc2Cl)cc1,-61.0,-4.3,47.0*[inhibitor],34.0*[inhibitor],102.0,1.8,105.0,5.0,105.0
Cc1cc(N/N=C2/CCCc3ccccc32)nc2ccccc12,28.0,0.5,108.0,160.0*,·,6.4,154.0,28.0,109.0
COc1cc(-c2n[nH]c(=S)n2-c2cc(C(F)(F)F)ccc2Cl)cc(OC)c1OC,0.0,-5.9,144.0*,108.0,93.6,3.5,100.0,-3.0,103.0
Cc1ccc(NC(=O)CSCC(=O)NCCc2ccccc2)c(C)c1,·,2.5,·,·,?,17.4,·,·,·
CC1CN(C(=O)CCc2cc(C(C)(C)C)c(O)c(C(C)(C)C)c2)CC(C)O1 (stereo not drawn),6.0,-3.8,102.0,109.0,110.0,12.6,·,·,·
CCOC(=O)c1c(NC(C)=O)sc2c(O)c(Br)cc(Br)c12,0.0,·,132.0*,105.0,96.5,·,73.0,-15.0,76.0
CCN(CC)CCNC(=O)c1ccc(NC(=O)C2CCN(c3ncnc4sc(C)c(C)c34)CC2)cc1,16.0,8.9,105.0,147.0*,119.1,8.6,-5.0*[inhibitor],9.0,90.0
CC(C)Sc1nc(-c2ccccc2)cc(=O)[nH]1,0.0,15.2,102.0,95.0,108.3,1.9,·,·,·
SMILES,MEKK2mut PB1 HTS,UBC13 inh,MEKK3 PB1 HTS,MEKK2wt PB1 HTS,Pemphigus Ab inh,Apaf-1 inh,MEKK2wt confirm,MEKK2mut-MEK5,MEKK3 confirm
Cc1cccc(NS(=O)(=O)c2nnc(NC(=O)C3CCCCC3)s2)c1,0.0,-22.8,98.0,101.0,100.6,22.6,·,·,·
O=C(Nc1ccc(Cl)cc1C(=O)c1ccccn1)c1ccccc1,·,·,·,·,103.5,·,·,·,·
CCC(=O)N(CCc1ccccc1)Cc1cc2cc(OC)ccc2[nH]c1=O,30.0,19.8,135.0*,120.0,119.3,-6.8,95.0,1.0,103.0
Cc1ccccc1NC(=O)COc1nsnc1N1CCOCC1,-16.0,-9.6,2.0*[inhibitor],2.0*[inhibitor],·,2.6,101.0,-1.0,98.0
Cc1cccc(-c2cc3nc4c(c(NCc5ccco5)n3n2)CCCC4)c1,16.0,4.3,110.0,136.0*,120.8,18.2,108.0,1.0,104.0
CC[N+](C)(C)CC/C=C1/c2ccccc2Sc2ccc(Cl)cc21,5.0,15.4,104.0,111.0,112.9,-4.4,·,·,·
CN(C)c1ccc(/C=C/c2ccc3c4ccccc4ccc3[n+]2-c2ccccc2)cc1,-33.0,·,18.0*[inhibitor],41.0*,77.5,·,138.0,56.0,81.0
O=c1sc2ccccc2c(N2CCCCC2)c1[N+](=O)[O-],8.0,-10.6,102.0,102.0,122.0,1.7,·,·,·
CCOC(=O)c1ccc(Oc2coc3cc(O)ccc3c2=O)cc1,-2.0,10.6,99.0,99.0,99.0,3.8,·,·,·
CC(=O)NCc1ccc(S(=O)(=O)N/N=C/c2ccc(Br)cc2)cc1,0.0,-0.2,139.0*,111.0,104.5,-5.2,98.0,-3.0,101.0
Cn1c(SCC(=O)NNC(=O)c2ccc(Br)cc2)nnc1-c1cccnc1,7.0,5.9,110.0,109.0,101.0,-5.4,·,·,·
